The source made the active and inactive calls. No cut-off for these calls is given here.
Legend:
HL-60 [1] = experiment: Induction of apoptosis in human HL60 cells assessed as late apoptotic cells level at 2 uM incubated for 24 hrs by annexinV/7-AAD double staining based flow cytometry (reference value: 0.43%); assay type: functional
HL-60 [2] = experiment: Induction of apoptosis in human HL60 cells assessed as necrotic cells level at 2 uM incubated for 24 hrs by annexinV/7-AAD double staining based flow cytometry (reference value: 3.45%); assay type: functional
HL-60 [3] = experiment: Cell cycle arrest in human HL60 cells assessed as accumulation at subG0/G1 phase at 1 uM by NIM-DAPI staining based flow cytometry (reference value: 2.8 +/- 0.8%); assay type: functional
HL-60 [4] = experiment: Reduction in mitochondrial transmembrane electric potential in human HL60 cells 1 uM incubated for 96 hrs by DiOC6(3) dye staining based flow cytometry; assay type: functional, cell-based
Outline: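 HL-60 cells given DMSO vehicle or 1 µM test agent for 96 h, then loaded with 100 nM DiOC6(3) for 30 min at 37 °C. After washing and resuspension in PBS, the cells were read at once by flow cytometry in FL-1.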

HL-60 [5] = experiment: Induction of apoptosis in human HL60 cells assessed as late apoptotic cells level at 1 uM incubated for 24 hrs by annexinV/7-AAD double staining based flow cytometry (reference value: 0.43%); assay type: functional
HL-60 [6] = experiment: Induction of apoptosis in human HL60 cells assessed as viable cells level at 2 uM incubated for 24 hrs by annexinV/7-AAD double staining based flow cytometry (reference value: 92.44%); assay type: functional
[7] = biological target: MAP kinase p38 (Homo sapiens) (UniProt O15264+Q15759+Q16539+P53778); experiment: Induction of p38 MAPK phosphorylation in human HL60 cells at 1 uM incubated for 1 to 24 hrs by Western blot method; assay type: cell-based; conditions: HL-60
Outline: (§1)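 HL-60 cells exposed to 1 µM test agent for the indicated times, then lysed. 15 µg protein run on 12% SDS-PAGE, blotted to PVDF, probed overnight at 4 °C with antibodies to phospho- or total ERK1/2, p38 (Thr180/Tyr182), SAPK/JNK (Thr183/Tyr185) or c-Myc. HRP secondary, chemiluminescent read-out.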

HL-60 [8] = experiment: Effect on total ERK1/2 protein expression in human HL60 cells at 1 uM incubated for 1 to 24 hrs by Western blot method; assay type: functional, cell-based; outline: as §1
HL-60 [9] = experiment: Effect on total SAPK/JNK protein expression in human HL60 cells at 1 uM incubated for 1 to 24 hrs by Western blot method; assay type: functional, cell-based; outline: as §1
HL-60 [10] = experiment: Antiproliferative activity against human HL60 cells after 24 hrs by MTT assay; assay type: functional, cell-based; conditions: HL-60, 24 h
Outline: (§2)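 HL-60 cells seeded at 2×10^4 per well, treated after 24 h with serial dilutions (0.0625-1 µM) for 24, 48, 72 or 96 h; DMSO 0.1% vehicle control. MTT added (final 500 µg/mL) for 4 h, formazan dissolved in DMSO, OD at 540 nm. Inhibition calculated relative to vehicle control after subtracting time-zero reading; IC50 by curve fitting; n = 6 per group.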

HL-60 [11] = experiment: Induction of apoptosis assessed as increase in caspase 8 enzyme activity in human HL60 cells at 1 uM incubated for 24 to 72 hrs by luminometry relative to untreated control; assay type: functional, cell-based
Outline: (§3)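 HL-60 cells treated with serial dilutions in 96-well plates for 24, 48 and 72 h. Luminogenic caspase-3/7, caspase-8 or caspase-9 substrate reagent added for 3 h at room temperature, then luminescence read. Results are expressed as fold over DMSO vehicle control.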

[12] = biological target: c-Jun N-terminal kinase, JNK (Homo sapiens) (UniProt P45983+P53779+P45984); experiment: Induction of JNK phosphorylation in human HL60 cells at 1 uM incubated for 1 to 24 hrs by Western blot method; assay type: cell-based; conditions: HL-60; outline: as §1
HL-60 [13] = experiment: Down regulation of c-Myc protein expression in human HL60 cells at 1 uM after 2 hrs by Western blot method; assay type: functional, cell-based; outline: as §1
HL-60 [14] = experiment: Induction of apoptosis assessed as increase in caspase 3/7 enzyme activity in human HL60 cells at 1 uM incubated for 24 to 72 hrs by luminometry relative to untreated control; assay type: functional; outline: as §3
HL-60 [15] = experiment: Induction of cleaved caspase 7 expression in human HL60 cells at 0.25 to 2 uM incubated for 24 hrs by Western blotting method; assay type: functional, cell-based
Outline: (§4)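 HL-60 cells exposed for 24 h to the stated concentrations and lysed; protein measured by Bradford. Lysate (15 µg) run on 12% SDS-PAGE and transferred to PVDF. Blocked in 5% milk/TBST for 1 h, primary antibody overnight at 4 °C, HRP secondary for 2 h at room temperature, chemiluminescent detection.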

HL-60 [16] = experiment: Induction of cleaved caspase 3 expression in human HL60 cells at 0.25 to 2 uM incubated for 24 hrs by Western blotting method; assay type: functional, cell-based; outline: as §4
HL-60 [17] = experiment: Cell cycle arrest in human HL60 cells assessed as accumulation at subG0/G1 phase at 0.0625 uM by NIM-DAPI staining based flow cytometry (reference value: 2.8 +/- 0.8%); assay type: functional
HL-60 [18] = experiment: Induction of PARP cleavage in human HL60 cells 2 uM incubated for 24 hrs by Western blot method; assay type: functional, cell-based; outline: as §4
HL-60 [19] = experiment: Effect on total p38MAPK protein expression in human HL60 cells at 1 uM incubated for 1 to 24 hrs by Western blot method; assay type: functional, cell-based; outline: as §1
HL-60 [20] = experiment: Induction of PARP cleavage in human HL60 cells 1 uM incubated for 24 hrs by Western blot method; assay type: functional, cell-based; outline: as §4
HL-60 [21] = experiment: Cell cycle arrest in human HL60 cells assessed as accumulation at G2/M phase at 0.5 uM by NIM-DAPI staining based flow cytometry (reference value: 13.2 +/- 2.8%); assay type: functional
HL-60 [22] = experiment: Induction of apoptosis in human HL60 cells assessed as viable cells level at 1 uM incubated for 24 hrs by annexinV/7-AAD double staining based flow cytometry (reference value: 92.44%); assay type: functional
HL-60 [23] = experiment: Cell cycle arrest in human HL60 cells assessed as accumulation at G2/M phase at 0.125 uM by NIM-DAPI staining based flow cytometry (reference value: 13.2 +/- 2.8%); assay type: functional
HL-60 [24] = experiment: Cell cycle arrest in human HL60 cells assessed as accumulation at G2/M phase at 0.0625 uM by NIM-DAPI staining based flow cytometry (reference value: 13.2 +/- 2.8%); assay type: functional
HL-60 [25] = experiment: Cell cycle arrest in human HL60 cells assessed as accumulation at subG0/G1 phase at 0.125 uM by NIM-DAPI staining based flow cytometry (reference value: 2.8 +/- 0.8%); assay type: functional
HL-60 [26] = experiment: Cell cycle arrest in human HL60 cells assessed as accumulation at G2/M phase at 0.25 uM by NIM-DAPI staining based flow cytometry (reference value: 13.2 +/- 2.8%); assay type: functional
HL-60 [27] = experiment: Cell cycle arrest in human HL60 cells assessed as accumulation at subG0/G1 phase at 0.25 uM by NIM-DAPI staining based flow cytometry (reference value: 2.8 +/- 0.8%); assay type: functional
HL-60 [28] = experiment: Induction of apoptosis assessed as increase in caspase 9 enzyme activity in human HL60 cells at 1 uM incubated for 24 to 72 hrs by luminometry relative to untreated control; assay type: functional; outline: as §3
HL-60 [29] = experiment: Cell cycle arrest in human HL60 cells assessed as accumulation at subG0/G1 phase at 0.5 uM by NIM-DAPI staining based flow cytometry (reference value: 2.8 +/- 0.8%); assay type: functional
HL-60 [30] = experiment: Antiproliferative activity against human HL60 cells after 96 hrs by MTT assay; assay type: functional, cell-based; conditions: HL-60, 96 h; outline: as §2
HL-60 [31] = experiment: Induction of apoptosis in human HL60 cells assessed as early apoptotic cells level at 2 uM incubated for 24 hrs by annexinV/7-AAD double staining based flow cytometry (reference value: 3.68%); assay type: functional
HL-60 [32] = experiment: Antiproliferative activity against human HL60 cells after 72 hrs by MTT assay; assay type: functional, cell-based; conditions: HL-60, 72 h; outline: as §2
HL-60 [33] = experiment: Antiproliferative activity against human HL60 cells after 48 hrs by MTT assay; assay type: functional, cell-based; conditions: HL-60, 48 h; outline: as §2
HL-60 [34] = experiment: Induction of apoptosis in human HL60 cells assessed as early apoptotic cells level at 1 uM incubated for 24 hrs by annexinV/7-AAD double staining based flow cytometry (reference value: 3.68%); assay type: functional
HL-60 [35] = experiment: Induction of apoptosis in human HL60 cells assessed as necrotic cells level at 1 uM incubated for 24 hrs by annexinV/7-AAD double staining based flow cytometry (reference value: 3.45%); assay type: functional

Question: For `Cl.Cl.NCCCn1c2c(c3ccc(N)cc3c1=O)C(=O)c1ccccc1-2`, which Activity (HL-60 [1]) is on record?
Answer: The Activity was 6.27%.

Question: And the Activity (HL-60 [2])?
Answer: The Activity was 4.57%.

Question: And the Activity (HL-60 [3])?
Answer: Its Activity is 26.5%.

Question: And the Activity (HL-60 [4])?
Answer: The Activity was “Active”.

Question: And the Activity (HL-60 [5])?
Answer: Its Activity is 5.21%.

Question: What about the Activity (HL-60 [6]) of the same compound?
Answer: The Activity was 37.6%.

Question: And the Activity [7]?
Answer: Its Activity is “Active”.

Question: And the Activity (HL-60 [8])?
Answer: Its Activity is “inactive”.

Question: And the Activity (HL-60 [9])?
Answer: Its Activity is “inactive”.

Question: What about the IC50 (HL-60 [10]) of the same compound?
Answer: Its IC50 is 0.8 µM.

Question: What about the Activity (HL-60 [11]) of the same compound?
Answer: Its Activity is “inactive”.

Question: And the Activity [12]?
Answer: Its Activity is “Active”.

Question: What about the Activity (HL-60 [13]) of the same compound?
Answer: The Activity was “Active”.

Question: And the “fold change (FC)” value (HL-60 [14])?
Answer: Its value is 12.6.

Question: What about the Activity (HL-60 [15]) of the same compound?
Answer: The Activity was “Active”.

Question: And the Activity (HL-60 [16])?
Answer: Its Activity is “Active”.

Question: What about the Activity (HL-60 [17]) of the same compound?
Answer: Its Activity is 4.6%.

Question: What about the Activity (HL-60 [18]) of the same compound?
Answer: The Activity was “Active”.

Question: What about the Activity (HL-60 [19]) of the same compound?
Answer: The Activity was “inactive”.

Question: And the Activity (HL-60 [20])?
Answer: The Activity was “Active”.

Question: And the Activity (HL-60 [21])?
Answer: The Activity was 27.6%.

Question: And the Activity (HL-60 [22])?
Answer: Its Activity is 57.62%.

Question: And the Activity (HL-60 [23])?
Answer: The Activity was 39.6%.

Question: What about the Activity (HL-60 [24]) of the same compound?
Answer: Its Activity is 22%.

Question: What about the Activity (HL-60 [25]) of the same compound?
Answer: The Activity was 6%.

Question: What about the Activity (HL-60 [26]) of the same compound?
Answer: Its Activity is 45%.

Question: And the Activity (HL-60 [27])?
Answer: The Activity was 6.1%.

Question: What about the “fold change (FC)” value (HL-60 [28]) of the same compound?
Answer: Its value is 7.8.

Question: And the Activity (HL-60 [29])?
Answer: Its Activity is 11.1%.

Question: What about the IC50 (HL-60 [30]) of the same compound?
Answer: The IC50 was 0.086 µM.

Question: And the Activity (HL-60 [31])?
Answer: The Activity was 51.56%.

Question: And the IC50 (HL-60 [32])?
Answer: Its IC50 is 0.15 µM.

Question: And the IC50 (HL-60 [33])?
Answer: The IC50 was 0.35 µM.

Question: What about the Activity (HL-60 [34]) of the same compound?
Answer: Its Activity is 34.18%.

Question: What about the Activity (HL-60 [35]) of the same compound?
Answer: The Activity was 2.99%.

From ChEMBL document CHEMBL2169794, “Induction of apoptosis by 3-amino-6-(3-aminopropyl)-5,6-dihydro-5,11-dioxo-11H-indeno[1,2-c]isoquinoline via modulation of MAPKs (p38 and c-Jun N-terminal kinase) and c-Myc in HL-60 human leukemia cells” (J Nat Prod, 2012)
